# Source: ChEMBL document CHEMBL1129267, “Aryl 1-but-3-ynyl-4-phenyl-1,2,3,6-tetrahydropyridines as potential antipsychotic agents: synthesis and structure-activity relationships” (J Med Chem, 1996)
# Key:
# D(2) dopamine receptor [1] = target: T1, D(2) dopamine receptor (Rattus norvegicus, UniProt P61169); test: Binding affinity at Dopamine receptor D2 in rat striatal membrane by [3H]spiperone displacement.; assay type: cell membranes, Striatum
# Outline: (§1)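 Rat striatal membranes; [³H]spiperone 0.2 nM final; nonspecific binding defined with (+)-butaclamol 1.0 µM final. Four to six concentrations, each run in triplicate; Ki obtained by nonlinear regression analysis.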
# Rattus norvegicus [2] = test: In vivo inhibition of locomotor activity in the rat following p.o. administration.; assay type: functional; conditions: po
# D(3) dopamine receptor = D(3) dopamine receptor (Homo sapiens, UniProt P35462); test: Binding affinity against human Dopamine receptor D3 in CHO-K1 cells using [3H]spiperone as radioligand; assay type: cell-based
# D(4) dopamine receptor = target: T2, D(4) dopamine receptor (Homo sapiens, UniProt P21917); test: Binding affinity against human Dopamine receptor D4 in CHO-K1 cells using [3H]spiperone as radioligand; assay type: cell-based
# T2 sequence (P21917 whole entry): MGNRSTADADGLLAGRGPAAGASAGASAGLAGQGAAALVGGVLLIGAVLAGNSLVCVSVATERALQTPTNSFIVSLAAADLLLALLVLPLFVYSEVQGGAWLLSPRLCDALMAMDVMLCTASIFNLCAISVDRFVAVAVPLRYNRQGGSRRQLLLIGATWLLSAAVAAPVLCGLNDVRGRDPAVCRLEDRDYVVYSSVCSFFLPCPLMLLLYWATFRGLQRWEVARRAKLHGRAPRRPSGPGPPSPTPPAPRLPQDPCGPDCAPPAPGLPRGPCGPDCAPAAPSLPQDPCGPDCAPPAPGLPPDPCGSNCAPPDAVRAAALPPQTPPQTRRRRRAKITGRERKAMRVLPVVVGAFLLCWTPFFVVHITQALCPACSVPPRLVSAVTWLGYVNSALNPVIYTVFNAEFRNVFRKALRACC
# Outline: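 Human D4.2 receptor expressed in CHO K1 cells; [³H]spiperone 0.2 nM final; nonspecific binding defined with haloperidol 1.0 µM final.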
# Rattus norvegicus [3] = test: Percent reversal of the increase on DOPA levels in the striatum of GBL-treated rats at a dose of 10 mg/kg ip; assay type: functional; conditions: route intraperitoneal
# Mus musculus [4] = test: (§2) Compound was tested for the inhibition of locomotor activity (LMA)by administering Intraperitoneally in mouse.; assay type: functional; conditions: ip
# Rattus norvegicus [5] = test: Percent decrease of the firing rate of rat substantia nigra DA neurons at a dose of 2.5 mg/kg ip; assay type: functional; conditions: route intraperitoneal
# Rattus norvegicus [6] = test: Compound was tested for the inhibition of locomotor activity (LMA)by administering orally in rat; assay type: functional; conditions: po
# Outline: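 Rats dosed orally 1 h before a 30 min test in darkened cylindrical photobeam chambers. Percent inhibition of locomotor activity relative to vehicle-treated animals; ED50 derived from three to six doses, n = 6-18 animals/dose.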
# D(2) dopamine receptor [7] = target: T1, D(2) dopamine receptor; test: Compound was evaluated for their affinity against dopamine receptor D2 by displacing [3H]-spiperone in rat striatal membrane; assay type: cell membranes, Striatum; outline: as §1
# [8] = target: T3, 5-hydroxytryptamine receptor 1A (Rattus norvegicus, UniProt P19327); test: (§3) Binding affinity against serotonin 5-hydroxytryptamine 1A receptor using radioligand [3H]8-OH-DPAT binding assay; parameters: species or system Homo sapiens
# T3 sequence (P19327 whole entry): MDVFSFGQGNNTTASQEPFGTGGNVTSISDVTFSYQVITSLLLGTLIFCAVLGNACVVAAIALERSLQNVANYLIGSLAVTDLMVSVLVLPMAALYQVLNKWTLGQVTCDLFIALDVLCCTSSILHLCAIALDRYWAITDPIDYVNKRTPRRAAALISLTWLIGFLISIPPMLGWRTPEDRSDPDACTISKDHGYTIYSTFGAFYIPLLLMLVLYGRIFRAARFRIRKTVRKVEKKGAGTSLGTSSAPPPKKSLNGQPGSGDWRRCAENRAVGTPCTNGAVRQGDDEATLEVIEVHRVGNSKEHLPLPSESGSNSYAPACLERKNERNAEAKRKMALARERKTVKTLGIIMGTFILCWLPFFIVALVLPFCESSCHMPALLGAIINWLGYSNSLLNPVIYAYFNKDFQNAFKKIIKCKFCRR
# Outline: (§4)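 Rat hippocampal membranes labelled with [³H]-8-OH-DPAT (0.4 nM final); nonspecific binding with 8-OH-DPAT (1 µM).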
# D(2) dopamine receptor [9] = target: T1, D(2) dopamine receptor; test: Binding affinity against Dopamine receptor D2 in CHO-K1 cells using radioligand [3H]NPA binding assay; assay type: cell-based
# [10] = target: T4, Adrenergic receptor alpha-1 (Rattus norvegicus, UniProt P15823+P23944+P43140); test: Binding affinity against Alpha-1 adrenergic receptor using radioligand [3H]prazosin binding assay.; assay type: protein assay
# T4 sequence (P15823 whole entry): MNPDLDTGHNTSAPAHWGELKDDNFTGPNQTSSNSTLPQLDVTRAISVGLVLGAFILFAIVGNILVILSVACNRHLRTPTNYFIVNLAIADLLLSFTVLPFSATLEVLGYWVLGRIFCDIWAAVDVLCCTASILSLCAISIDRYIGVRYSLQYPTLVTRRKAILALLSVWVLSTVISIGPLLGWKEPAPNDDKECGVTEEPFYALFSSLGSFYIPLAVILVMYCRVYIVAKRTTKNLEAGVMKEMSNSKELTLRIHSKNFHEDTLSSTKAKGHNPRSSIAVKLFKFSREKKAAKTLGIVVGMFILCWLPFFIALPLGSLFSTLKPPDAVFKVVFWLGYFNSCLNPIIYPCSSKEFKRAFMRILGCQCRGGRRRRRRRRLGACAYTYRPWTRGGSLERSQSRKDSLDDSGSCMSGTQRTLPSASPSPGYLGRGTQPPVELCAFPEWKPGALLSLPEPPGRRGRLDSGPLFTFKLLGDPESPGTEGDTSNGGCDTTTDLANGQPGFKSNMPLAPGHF
# T4 sequence (P23944 whole entry): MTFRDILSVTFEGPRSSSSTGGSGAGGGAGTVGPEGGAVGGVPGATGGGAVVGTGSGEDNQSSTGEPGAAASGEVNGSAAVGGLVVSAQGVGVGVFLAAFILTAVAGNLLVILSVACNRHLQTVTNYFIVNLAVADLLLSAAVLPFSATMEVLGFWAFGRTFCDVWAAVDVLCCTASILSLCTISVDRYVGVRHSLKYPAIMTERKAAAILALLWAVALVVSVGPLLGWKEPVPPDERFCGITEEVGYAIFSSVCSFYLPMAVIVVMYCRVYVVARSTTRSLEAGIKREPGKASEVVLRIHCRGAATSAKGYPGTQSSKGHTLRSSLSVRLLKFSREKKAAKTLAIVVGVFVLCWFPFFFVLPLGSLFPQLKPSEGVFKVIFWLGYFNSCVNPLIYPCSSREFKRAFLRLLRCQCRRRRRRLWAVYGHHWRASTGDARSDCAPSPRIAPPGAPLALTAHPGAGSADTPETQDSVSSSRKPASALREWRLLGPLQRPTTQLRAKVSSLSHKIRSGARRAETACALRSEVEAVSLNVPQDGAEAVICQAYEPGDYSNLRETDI
# T4 sequence (P43140 whole entry): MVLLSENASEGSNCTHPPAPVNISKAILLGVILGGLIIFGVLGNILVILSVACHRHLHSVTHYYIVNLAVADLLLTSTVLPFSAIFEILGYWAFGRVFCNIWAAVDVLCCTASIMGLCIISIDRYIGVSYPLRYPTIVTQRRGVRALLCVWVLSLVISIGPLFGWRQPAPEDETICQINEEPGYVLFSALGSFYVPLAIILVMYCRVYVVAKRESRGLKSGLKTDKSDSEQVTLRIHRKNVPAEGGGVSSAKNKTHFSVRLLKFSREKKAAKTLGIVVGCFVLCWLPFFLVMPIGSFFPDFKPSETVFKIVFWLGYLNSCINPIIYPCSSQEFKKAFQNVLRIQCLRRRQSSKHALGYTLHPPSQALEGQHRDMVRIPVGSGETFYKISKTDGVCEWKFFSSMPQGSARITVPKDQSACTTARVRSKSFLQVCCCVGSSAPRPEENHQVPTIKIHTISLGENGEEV
# Outline: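 Inhibition of [³H]prazosin (0.1 nM final) binding in rat cortex membranes; phentolamine (10 µM final) defines nonspecific binding.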
# Monkey = test: Compound was tested for inhibition of conditioned avoidance after administering perorally(po) in squirrel monkeys; assay type: functional; conditions: Cebidae, in Saimiri
# D(2) dopamine receptor [11] = target: T5, D(2) dopamine receptor (Homo sapiens, UniProt P14416); test: Compound was evaluated […] for Dopamine receptor D2 mitogenesis. [3H]thymidine incorporation in CHO p-5 cells expressing human D2 receptors.; assay type: organism-based
# Outline: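 CHO p-5 cells transfected with human D2L receptor are grown 2 days at 37 °C in medium with 10% calf serum, then rinsed and put in serum-free medium. Compound (in water) is added for 16-17 h, then [³H]thymidine (1 µCi/well) for 4 h. Cells are harvested and counted. Maximal effect is given as % of quinpirole (100%).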
# Mus musculus [12] = test: as §2; assay type: functional; conditions: ip; remark: listed apart in the source
# Outline: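 Mice dosed ip, then tested immediately for 1 h in darkened cylindrical photobeam chambers. Percent inhibition of locomotor activity relative to vehicle-treated animals; ED50 derived from three to six doses, n = 6-18 animals/dose.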
# D(1A) dopamine receptor = D(1A) dopamine receptor (Rattus norvegicus, UniProt P18901); assay type: cell membranes, Brain, Membrane
# [13] = target: T3, 5-hydroxytryptamine receptor 1A; test: as §3; outline: as §4
# D(2) dopamine receptor [14] = target: T5, D(2) dopamine receptor; test: […] Dopamine receptor D2 mitogenesis measured as [3H]thymidine incorporation in CHO p-5 cells expressing human D2 receptors
# Outline: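 CHO p-5 cells transfected with human D2L are grown 2 days at 37 °C in medium with 10% calf serum, rinsed, and switched to serum-free medium plus compound in water. After 16-17 h, [³H]thymidine (1 µCi/well) is added for 4 h; cells are harvested onto filters and counted.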
# T5 sequence (P14416 whole entry): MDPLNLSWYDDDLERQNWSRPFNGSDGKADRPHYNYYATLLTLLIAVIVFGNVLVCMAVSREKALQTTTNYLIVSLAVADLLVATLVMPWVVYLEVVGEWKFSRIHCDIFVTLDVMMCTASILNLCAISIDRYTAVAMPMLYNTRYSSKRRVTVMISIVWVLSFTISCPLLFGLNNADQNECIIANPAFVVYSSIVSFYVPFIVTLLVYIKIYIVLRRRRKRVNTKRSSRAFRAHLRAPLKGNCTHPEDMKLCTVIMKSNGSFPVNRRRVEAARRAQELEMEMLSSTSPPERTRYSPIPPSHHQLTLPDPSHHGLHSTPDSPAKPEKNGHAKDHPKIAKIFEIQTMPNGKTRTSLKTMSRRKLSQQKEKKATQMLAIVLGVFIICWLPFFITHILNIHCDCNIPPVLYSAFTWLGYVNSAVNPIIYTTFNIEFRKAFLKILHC
# D(3) dopamine receptor, sequence (P35462 whole entry): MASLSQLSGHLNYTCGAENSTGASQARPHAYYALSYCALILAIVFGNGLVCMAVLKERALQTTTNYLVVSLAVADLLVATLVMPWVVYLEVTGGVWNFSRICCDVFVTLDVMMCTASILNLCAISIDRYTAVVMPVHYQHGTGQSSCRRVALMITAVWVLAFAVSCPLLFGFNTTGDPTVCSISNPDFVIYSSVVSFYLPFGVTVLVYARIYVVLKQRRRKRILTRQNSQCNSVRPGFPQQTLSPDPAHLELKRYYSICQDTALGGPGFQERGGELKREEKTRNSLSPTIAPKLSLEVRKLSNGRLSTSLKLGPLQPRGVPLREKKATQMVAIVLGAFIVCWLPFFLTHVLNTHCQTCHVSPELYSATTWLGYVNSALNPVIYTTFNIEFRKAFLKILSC
# T1 sequence (P61169 whole entry): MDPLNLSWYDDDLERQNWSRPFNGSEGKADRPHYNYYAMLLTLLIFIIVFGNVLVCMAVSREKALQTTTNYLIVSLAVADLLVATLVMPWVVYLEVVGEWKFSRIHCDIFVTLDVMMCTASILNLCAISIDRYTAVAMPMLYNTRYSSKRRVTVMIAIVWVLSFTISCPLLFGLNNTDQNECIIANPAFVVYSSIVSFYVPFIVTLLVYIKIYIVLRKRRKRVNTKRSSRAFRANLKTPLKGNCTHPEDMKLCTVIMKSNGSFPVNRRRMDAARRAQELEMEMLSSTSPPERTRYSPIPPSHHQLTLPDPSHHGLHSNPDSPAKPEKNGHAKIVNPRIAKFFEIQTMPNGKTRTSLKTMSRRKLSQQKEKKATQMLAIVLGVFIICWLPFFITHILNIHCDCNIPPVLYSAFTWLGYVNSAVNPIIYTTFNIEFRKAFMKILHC
# D(1A) dopamine receptor, sequence (P18901 whole entry): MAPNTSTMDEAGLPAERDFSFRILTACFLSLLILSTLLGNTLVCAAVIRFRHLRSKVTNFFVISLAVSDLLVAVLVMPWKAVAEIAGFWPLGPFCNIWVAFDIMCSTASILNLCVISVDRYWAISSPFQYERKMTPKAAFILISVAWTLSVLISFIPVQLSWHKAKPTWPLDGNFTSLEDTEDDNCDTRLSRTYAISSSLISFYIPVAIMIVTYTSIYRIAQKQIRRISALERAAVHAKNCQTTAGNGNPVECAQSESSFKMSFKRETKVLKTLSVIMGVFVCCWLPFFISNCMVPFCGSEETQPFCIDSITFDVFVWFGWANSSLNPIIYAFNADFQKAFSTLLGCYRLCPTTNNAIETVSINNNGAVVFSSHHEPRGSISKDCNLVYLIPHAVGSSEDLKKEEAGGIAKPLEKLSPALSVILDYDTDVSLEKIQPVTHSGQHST
Compound,Ki (D(2) dopamine receptor [1]),ED50 (Rattus norvegicus [2]),ED50 (Mus musculus [4]),Decrease (Rattus norvegicus [5]),ED50 (Mus musculus [12]),other results
C(#Cc1cnc2ccccc2c1)CCN1CC=C(c2ccccc2)CC1,0.03 µM,–,–,–,–,–
Oc1ccc2[nH]cc(CCCCN3CC=C(c4ccccc4)CC3)c2c1 [ROXINDOLE],0.0091 µM,12.8 mg/kg,0.2 mg/kg,100%,–,Ki (D(3) dopamine receptor): 0.0004 µM; Ki (D(4) dopamine receptor): 0.024 µM; Decrease (Rattus norvegicus [3]): 64%
C(#Cc1ccccc1)CCN1CC=C(c2ccccc2)CC1,–,–,9.5 mg/kg,–,–,ED50 (Rattus norvegicus [6]): 20.5 mg/kg; Ki (D(2) dopamine receptor [7]): 0.284 µM
Nc1cccc(C#CCCN2CC=C(c3ccccc3)CC2)c1,–,–,–,98%,0.68 mg/kg,ED50 (Rattus norvegicus [6]): 5.6 mg/kg; Ki [8]: 1.55 µM; Ki (D(2) dopamine receptor [7]): 0.087 µM; Ki (D(2) dopamine receptor [9]): 0.018 µM; Decrease (Rattus norvegicus [3]): 42%; Ki [10]: 0.107 µM; ED50 (Monkey): 9.3 mg/kg; Max effect (D(2) dopamine receptor [11]): 75%
C(#Cc1ccc2c(c1)OCCO2)CCN1CC=C(c2ccccc2)CC1,0.127 µM,> 30 mg/kg,2.2 mg/kg,–,–,–
Fc1ccc(N2CCN(CCC#Cc3cccnc3)CC2)cc1,1.67 µM,4.3 mg/kg,–,–,4.7 mg/kg,–
C(#Cc1cccnc1)CCN1CCN(c2ncccn2)CC1,> 10 µM,–,> 30 mg/kg,–,–,–
C(#Cc1cccnc1)CCN1CCN(c2ccccn2)CC1,–,> 30 mg/kg,–,–,2.2 mg/kg,–
COc1ccc(C#CCCN2CC=C(c3ccccc3)CC2)cc1,0.327 µM,> 30 mg/kg,3.3 mg/kg,–,–,–
Nc1ccc(C#CCCN2CC=C(c3ccccc3)CC2)cn1,0.033 µM,2.5 mg/kg,0.06 mg/kg,63%,–,Ki (D(1A) dopamine receptor): > 10 µM; Ki [13]: 0.632 µM; Ki (D(2) dopamine receptor [9]): 0.019 µM; EC50 (D(2) dopamine receptor [14]): 0.0005 µM; Ki (D(3) dopamine receptor): 0.007 µM; Ki (D(4) dopamine receptor): 0.278 µM; ED50 (Monkey): 2.8 mg/kg
C(#Cc1cccnc1)CCN1CC=C(c2cccs2)CC1,0.255 µM,5 mg/kg,–,–,0.86 mg/kg,–
C(#Cc1ccncc1)CCN1CC=C(c2ccccc2)CC1,0.032 µM,4.4 mg/kg,–,93%,–,Ki [13]: 0.593 µM; Ki (D(2) dopamine receptor [9]): 0.0041 µM; EC50 (D(2) dopamine receptor [14]): 0.001 µM; Ki (D(3) dopamine receptor): 0.0065 µM; Ki (D(4) dopamine receptor): 0.57 µM; Ki [10]: 0.0258 µM; ED50 (Monkey): 11.9 mg/kg
